Results taken from ChEMBL document CHEMBL3779804, “Novel Ferroptosis Inhibitors with Improved Potency and ADME Properties” (J Med Chem, 2016).
pIC50: −log10 of the molar value. In brackets after ≈: the same amount, converted by molar mass.

Experiments:
[1] = Half life in human liver microsomes by LC/MS/MS analysis; assay type: ADME
In short: (§1)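 Compound incubated with liver microsomes (CYP450 and other NADP-dependent enzymes); parent loss monitored and expressed as half-life in min.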

[2] = Antiferroptotic activity in human HT1080 cells assessed as inhibition of erastin-induced cell death by Alamar blue assay; assay type: functional, cell-based; conditions: HT-1080
[3] = Half life in mouse liver microsomes by LC/MS/MS analysis; assay type: ADME; in short: as §1
[4] = Kinetic solubility of the compound in PBS buffer at pH 7.4 after 2 hrs at 37 deg C by turbidimetric analysis; assay type: physicochemical; conditions: read-out: Kinetic_solubility
In short: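 Turbidimetric kinetic solubility by UV-vis reading; final test concentrations 3.125–200 μM, from DMSO solution diluted into 10 mM PBS pH 7.4.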

[5] = Stability in mouse plasma assessed as percentage recovery after 6 hrs by LC/MS/MS analysis; assay type: ADME, cell-free; conditions: read-out: Drug recovery
In short: (§2)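 Compound incubated in plasma up to 6 h; result given as percentage of parent compound remaining.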

[6] = Stability in human plasma assessed as percentage recovery after 6 hrs by LC/MS/MS analysis; assay type: ADME, cell-free; conditions: read-out: Drug recovery; in short: as §2
[7] = Antiferroptotic activity in human IMR32 neuroblastoma cells assessed as inhibition of erastin-induced cell death preincubated for 1 hr before erastin stimulation and measured after 13 hrs by fluorescence plate reader method; assay type: functional; conditions: IMR-32
In short: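 Human IMR-32 neuroblastoma cells seeded at 25,000/well, next day pretreated 1 h in triplicate with a 1/3 dilution series (5 μM to 0.68 nM) plus Sytox Green (1.6 μM), then stimulated with erastin (10 μM). Sytox Green fluorescence (ex 485/em 520 nm) read after 13 h; Triton-X100 (0.05%) lysis as 100% death reference; % death background-corrected; IC50 determined.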

[8] = Antiferroptotic activity in human HT1080 cells assessed as inhibition of erastin-induced cell death; assay type: functional, cell-based; conditions: HT-1080
[9] = Intrinsic clearance in C57BL/6 mouse liver microsomes; assay type: ADME
[10] = Antiferroptotic activity in human HT1080 cells assessed as inhibition of erastin-induced cell death by cell based assay; assay type: functional; conditions: HT-1080
[11] = Half life in C57BL/6 mouse plasma; assay type: ADME, cell-free

| Compound | pIC50 [7] | also measured |
| --- | --- | --- |
| CCOC(=O)c1ccc(NC2CCCCC2)c(N)c1 | 7.74 | half-life [1]: 6.9 min; pIC50 [2]: 7.02; half-life [3]: 1.9 min; solubility kinetic at 2 h [4]: > 200 µM; remaining at 6 h [5]: 0%; remaining at 6 h [6]: 100% |
| CCOC(=O)c1ccc(NC2CCCCC2)c(NCc2ccccc2)c1 | – | pIC50 [8]: 8.22 |
| CNS(=O)(=O)c1ccc(NC2C3CC4CC(C3)CC2C4)c(NCc2ccccc2)c1 (centres undefined) | 8.31 | – |
| CCNS(=O)(=O)c1ccc(NC2CC3CCC2C3)c(NCc2ccccc2)c1 (centres undefined) | 8.52 | – |
| CCNS(=O)(=O)c1ccc(NC2CCCCCCC2)c(NCc2ccccc2)c1 | 8.62 | – |
| CCNS(=O)(=O)c1ccc(NC2CCCC2)c(NCc2ccncc2)c1 | 7.44 | – |
| CCNS(=O)(=O)c1ccc(NC2CCCCC2)c(N)c1 | 7.17 | half-life [1]: 37 min; half-life [3]: 31 min; solubility kinetic at 2 h [4]: 12.5 µM (≈ 3.72 µg/mL); remaining at 6 h [5]: 86.2%; remaining at 6 h [6]: 81.9% |
| CC(C)(C)NS(=O)(=O)c1ccc(NC2CCCCC2)c(NCc2ccncc2)c1 | 7.96 | – |
| CNS(=O)(=O)c1ccc(NC2CCCCC2)c(N)c1 | 7.12 | – |
| CCNC(=O)c1ccc(NC2C3CC4CC(C3)CC2C4)c(NCc2ccncc2)c1 (centres undefined) | 8.47 | half-life [1]: 16 min; half-life [3]: 30 min; solubility kinetic at 2 h [4]: 25 µM (≈ 10.1 µg/mL); remaining at 6 h [5]: 100%; remaining at 6 h [6]: 100% |
| CCNS(=O)(=O)c1ccc(NC2CC3CCC2C3)c(NCc2ccncc2)c1 (centres undefined) | 8.03 | – |
| CNS(=O)(=O)c1ccc(NC2C3CC4CC(C3)CC2C4)c(NCc2ccncc2)c1 (centres undefined) | 8.19 | – |
| CCNC(=O)c1ccc(NC2CCCCC2)c(NCc2ccccc2)c1 | 7.68 | – |
| COC(=O)c1ccc(NC2CCCCC2)c(N)c1 | 7.47 | – |
| CCNS(=O)(=O)c1ccc(NC2C3CC4CC(C3)CC2C4)c(N)c1 (centres undefined) | 7.77 | – |
| CCNS(=O)(=O)c1ccc(NC2CCCCCCC2)c(N)c1 | 8.03 | – |
| CC(C)(C)NS(=O)(=O)c1ccc(NC2CCCCC2)c(NCc2ccccc2)c1 | 8.21 | – |
| CCNC(=O)c1ccc(NC2CCCCC2)c(NCc2ccncc2)c1 | 7.59 | – |
| CCNS(=O)(=O)c1ccc(NC2CCCCC2)c(NCc2ccccc2)c1 | 8.40 | half-life [1]: 88 min; half-life [3]: 187 min; solubility kinetic at 2 h [4]: 12.5 µM (≈ 4.84 µg/mL); remaining at 6 h [5]: 98.6%; remaining at 6 h [6]: 100% |
| CCNC(=O)c1ccc(NC2C3CC4CC(C3)CC2C4)c(NCc2ccccc2)c1 (centres undefined) | 8.19 | – |
| CCNC(=O)c1ccc(NC2C3CC4CC(C3)CC2C4)c(N)c1 (centres undefined) | 7.85 | – |

| Compound | pIC50 [7] | also measured |
| --- | --- | --- |
| CC(C)(C)NS(=O)(=O)c1ccc(NC2C3CC4CC(C3)CC2C4)c(N)c1 (centres undefined) | 8.22 | – |
| CCNS(=O)(=O)c1ccc(NC2CC2)c(NCc2ccncc2)c1 | 6.89 | – |
| CC(C)(C)NS(=O)(=O)c1ccc(NC2C3CC4CC(C3)CC2C4)c(NCc2ccncc2)c1 (centres undefined) | 8.28 | – |
| CCNS(=O)(=O)c1ccc(NC2CCCC2)c(NCc2ccccc2)c1 | 8.09 | – |
| CCNS(=O)(=O)c1ccc(NC2C3CC4CC(C3)CC2C4)c(NCc2ccccc2)c1 (centres undefined) | 8.46 | half-life [1]: 36 min; half-life [3]: 31 min; solubility kinetic at 2 h [4]: 12.5 µM (≈ 5.5 µg/mL); remaining at 6 h [5]: 99.4%; remaining at 6 h [6]: 100% |
| CCNS(=O)(=O)c1ccc(NC2CC2)c(N)c1 | 7.12 | – |
| CCNS(=O)(=O)c1ccc(NC2CC2)c(NCc2ccccc2)c1 | 7.21 | – |
| CCNS(=O)(=O)c1ccc(NC2CCCCC2)c(NCc2ccncc2)c1 | 7.64 | – |
| Nc1cc(C(=O)O)ccc1NC1CCCCC1 | 6.68 | – |
| CC(C)(C)OC(=O)c1ccc(NC23CC4CC(CC(C4)C2)C3)c(/N=C\c2cncnc2)c1 | – | CLH [9]: < 0.5 mL/min/g; pIC50 [10]: 6.46; half-life [11]: ≥ 120 min |
| CNS(=O)(=O)c1ccc(NC2CCCCC2)c(NCc2ccncc2)c1 | 7.82 | – |
| CCNS(=O)(=O)c1ccc(NC2CCCCCCC2)c(NCc2ccncc2)c1 | 7.66 | – |
| CCNS(=O)(=O)c1ccc(NC2CC3CCC2C3)c(N)c1 (centres undefined) | 7.55 | – |
| CCNS(=O)(=O)c1ccc(NC2C3CC4CC(C3)CC2C4)c(NCc2ccncc2)c1 (centres undefined) | 8.41 | half-life [1]: 64 min; half-life [3]: 26 min; solubility kinetic at 2 h [4]: 12.5 µM (≈ 5.51 µg/mL); remaining at 6 h [5]: 100%; remaining at 6 h [6]: 100% |
| CNS(=O)(=O)c1ccc(NC2C3CC4CC(C3)CC2C4)c(N)c1 (centres undefined) | 7.96 | – |
| CC(C)(C)NS(=O)(=O)c1ccc(NC2C3CC4CC(C3)CC2C4)c(NCc2ccccc2)c1 (centres undefined) | 8.47 | – |
| CC(C)(C)NS(=O)(=O)c1ccc(NC2CCCCC2)c(N)c1 | 7.57 | – |
| CNS(=O)(=O)c1ccc(NC2CCCCC2)c(NCc2ccccc2)c1 | 8.43 | – |
| CCNS(=O)(=O)c1ccc(NC2CCCC2)c(N)c1 | 7.09 | – |
| CCNC(=O)c1ccc(NC2CCCCC2)c(N)c1 | 7.06 | – |
